In ChEMBL document CHEMBL1121378, “Lipophilic and hydrophilic esters of 4-acetyl-2-(2-hydroxyethyl)-5,6-bis(4-chlorophenyl)-2H-pyridazin-3-one as antihypertensive agents” (1980):

Tests used:
Rattus norvegicus [1] = experiment: Antihypertensive activity in spontaneously hypertensive rats was measured as average blood pressure at 13 mg/kg, po after 24 hours of postdose-1; format: functional
How it was run: (§1)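 SHR model with two successive doses, designated dose 1 and dose 2. Group-average blood pressure in mmHg was recorded before dosing and at 4 h and 24 h after each dose. The route is oral unless marked intra-arterial or subcutaneous. A table footnote marks doses that gave no significant lowering at 4 or 24 h postdose.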

Rattus norvegicus [2] = experiment: Antihypertensive activity in spontaneously hypertensive rats was measured as average blood pressure at 13 mg/kg, p.o. after 24 hours of postdose-2; format: functional; conditions: route oral; how it was run: as §1
Rattus norvegicus [3] = experiment: Antihypertensive activity in spontaneously hypertensive rats was measured as average blood pressure at 13 mg/kg, p.o. after 4 hours of postdose-2; format: functional; conditions: route oral; how it was run: as §1
Rattus norvegicus [4] = experiment: Antihypertensive activity in spontaneously hypertensive rats was measured as average blood pressure at 13 mg/kg, p.o. before predose; format: functional; conditions: route oral; how it was run: as §1
Rattus norvegicus [5] = experiment: Antihypertensive activity in spontaneously hypertensive rats was measured as average blood pressure at 13 mg/kg, p.o. after 4 hours of postdose-1; format: functional; conditions: route oral; how it was run: as §1
Rattus norvegicus [6] = experiment: Antihypertensive activity in spontaneously hypertensive rats was measured as average blood pressure at 30 mg/kg, p.o. after 24 hours of postdose-1; format: functional; conditions: route oral; how it was run: as §1
Rattus norvegicus [7] = experiment: Antihypertensive activity in spontaneously hypertensive rats was measured as average blood pressure at 30 mg/kg, po after 24 hours of postdose-2; format: functional; how it was run: as §1
Rattus norvegicus [8] = experiment: Antihypertensive activity in spontaneously hypertensive rats was measured as average blood pressure at 30 mg/kg, p.o. after 4 hours of postdose-1; format: functional; conditions: route oral; how it was run: as §1
Rattus norvegicus [9] = experiment: Antihypertensive activity in spontaneously hypertensive rats was measured as average blood pressure at 30 mg/kg, p.o. after 4 hours of postdose-2; format: functional; conditions: route oral; how it was run: as §1
Rattus norvegicus [10] = experiment: Antihypertensive activity in spontaneously hypertensive rats was measured as average blood pressure at 30 mg/kg, po before predose; format: functional; how it was run: as §1
Rattus norvegicus [11] = experiment: Antihypertensive activity in spontaneously hypertensive rats was measured as average blood pressure at 15 mg/kg, po after 24 hours of postdose-1; No significant lowering of blood pressure; format: functional, organism-based; set-up: dose 15 mg/kg; how it was run: as §1
Rattus norvegicus [12] = experiment: Antihypertensive activity in spontaneously hypertensive rats was measured as average blood pressure at 15 mg/kg, p.o. after 4 hours of postdose-1; No significant lowering of blood pressure; format: functional, organism-based; set-up: dose 15 mg/kg; how it was run: as §1
Rattus norvegicus [13] = experiment: Antihypertensive activity in spontaneously hypertensive rats was measured as average blood pressure at 50 mg/kg, p.o. before predose; format: functional; conditions: route oral
How it was run: (§2)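 Spontaneously hypertensive rats dosed orally twice. Average blood pressure (mmHg) recorded before dosing and at 4 h and 24 h after the first dose and after the second dose. Postdose values checked for significant lowering against predose.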

Rattus norvegicus [14] = experiment: Antihypertensive activity in spontaneously hypertensive rats was measured as average blood pressure at 50 mg/kg, p.o. after 4 hours of postdose-1; format: functional; conditions: route oral; how it was run: as §2
Rattus norvegicus [15] = experiment: Antihypertensive activity in spontaneously hypertensive rats was measured as average blood pressure at 17 mg/kg, p.o. after 24 hours of postdose-1; format: functional; conditions: route oral; how it was run: as §1
Rattus norvegicus [16] = experiment: Antihypertensive activity in spontaneously hypertensive rats was measured as average blood pressure at 17 mg/kg, p.o. before predose; format: functional; conditions: route oral; how it was run: as §1
Rattus norvegicus [17] = experiment: Antihypertensive activity in spontaneously hypertensive rats was measured as average blood pressure at 50 mg/kg, p.o. after 24 hours of postdose-1; format: functional; conditions: route oral; how it was run: as §2
Rattus norvegicus [18] = experiment: Antihypertensive activity in spontaneously hypertensive rats was measured as average blood pressure at 17 mg/kg, p.o. after 4 hours of postdose-2; format: functional; conditions: route oral; how it was run: as §1
Rattus norvegicus [19] = experiment: Antihypertensive activity in spontaneously hypertensive rats was measured as average blood pressure at 17 mg/kg, p.o. after 24 hours of postdose-2; format: functional; conditions: route oral; how it was run: as §1
Rattus norvegicus [20] = experiment: Antihypertensive activity in spontaneously hypertensive rats was measured as average blood pressure at 17 mg/kg, p.o. after 4 hours of postdose-1; format: functional; conditions: route oral; how it was run: as §1
Rattus norvegicus [21] = experiment: Antihypertensive activity in spontaneously hypertensive rats was measured as average blood pressure at 50 mg/kg, po after 4 hours of postdose-2; format: functional; how it was run: as §2
Rattus norvegicus [22] = experiment: Antihypertensive activity in spontaneously hypertensive rats was measured as average blood pressure at 50 mg/kg, p.o. after 24 hours of postdose-2; format: functional; conditions: route oral; how it was run: as §2
Rattus norvegicus [23] = experiment: Antihypertensive activity in spontaneously hypertensive rats was measured as average blood pressure at 100 mg/kg, p.o. after 24 hours of postdose-1; format: functional; conditions: route oral; how it was run: as §1
Rattus norvegicus [24] = experiment: Antihypertensive activity in spontaneously hypertensive rats was measured as average blood pressure at 100 mg/kg, p.o. after 24 hours of postdose-2; format: functional; conditions: route oral; how it was run: as §1
Rattus norvegicus [25] = experiment: Antihypertensive activity in spontaneously hypertensive rats was measured as average blood pressure at 100 mg/kg, p.o. after 4 hours of postdose-1; format: functional; conditions: route oral; how it was run: as §1
Rattus norvegicus [26] = experiment: Antihypertensive activity in spontaneously hypertensive rats was measured as average blood pressure at 100 mg/kg, p.o. after 4 hours of postdose-2; format: functional; conditions: route oral; how it was run: as §1
Rattus norvegicus [27] = experiment: Antihypertensive activity in spontaneously hypertensive rats was measured as average blood pressure at 100 mg/kg, p.o. before predose; format: functional; conditions: route oral; how it was run: as §1
Rattus norvegicus [28] = experiment: Antihypertensive activity in spontaneously hypertensive rats was measured as average blood pressure at 10 mg/kg, p.o. before predose; format: functional; conditions: route oral; how it was run: as §1
Rattus norvegicus [29] = experiment: Antihypertensive activity in spontaneously hypertensive rats was measured as average blood pressure at 10 mg/kg, p.o. after 24 hours of postdose-2; format: functional; conditions: route oral; how it was run: as §1
Rattus norvegicus [30] = experiment: Antihypertensive activity in spontaneously hypertensive rats was measured as average blood pressure at 10 mg/kg, p.o. after 4 hours of postdose-1; format: functional; conditions: route oral; how it was run: as §1
Rattus norvegicus [31] = experiment: Antihypertensive activity in spontaneously hypertensive rats was measured as average blood pressure at 10 mg/kg, p.o. after 24 hours of postdose-1; format: functional; conditions: route oral; how it was run: as §1
Rattus norvegicus [32] = experiment: Antihypertensive activity in spontaneously hypertensive rats was measured as average blood pressure at 10 mg/kg, p.o. after 4 hours of postdose-2; format: functional; conditions: route oral; how it was run: as §1

SMILES: CC(=O)c1c(-c2ccc(Cl)cc2)c(-c2ccc(Cl)cc2)nn(CCOC(=O)CCN)c1=O.Cl
- BP (Rattus norvegicus [1]): 215 mmHg
- BP (Rattus norvegicus [2]): 209 mmHg
- BP (Rattus norvegicus [3]): 195 mmHg
- BP (Rattus norvegicus [4]): 215 mmHg
- BP (Rattus norvegicus [5]): 210 mmHg

SMILES: CC(=O)c1c(-c2ccc(Cl)cc2)c(-c2ccc(Cl)cc2)nn(CCOC(=O)c2ccccc2)c1=O
- BP (Rattus norvegicus [6]): 139 mmHg
- BP (Rattus norvegicus [7]): 130 mmHg
- BP (Rattus norvegicus [8]): 116 mmHg
- BP (Rattus norvegicus [9]): 136 mmHg
- BP (Rattus norvegicus [10]): 173 mmHg

SMILES: CC(=O)c1c(-c2ccc(Cl)cc2)c(-c2ccc(Cl)cc2)nn(CCOC(=O)Cc2ccccc2)c1=O
- BP (Rattus norvegicus [6]): 154 mmHg
- BP (Rattus norvegicus [7]): 127 mmHg
- BP (Rattus norvegicus [8]): 165 mmHg
- BP (Rattus norvegicus [9]): 146 mmHg
- BP (Rattus norvegicus [10]): 174 mmHg

SMILES: Br.CC(=O)c1c(-c2ccc(Cl)cc2)c(-c2ccc(Cl)cc2)nn(CCOC(=O)CN)c1=O
- BP (Rattus norvegicus [1]): 154 mmHg
- BP (Rattus norvegicus [2]): 170 mmHg
- BP (Rattus norvegicus [3]): 145 mmHg
- BP (Rattus norvegicus [4]): 182 mmHg
- BP (Rattus norvegicus [5]): 177 mmHg

SMILES: CSCCC(N)C(=O)OCCn1nc(-c2ccc(Cl)cc2)c(-c2ccc(Cl)cc2)c(C(C)=O)c1=O (centres undefined)
- BP (Rattus norvegicus [11]): Not significant
- BP (Rattus norvegicus [12]): Not significant

SMILES: Br.Br.CC(=O)c1c(-c2ccc(Cl)cc2)c(-c2ccc(Cl)cc2)nn(CCOC(=O)C(N)CCCCN)c1=O (centres undefined)
- BP (Rattus norvegicus [13]): 231 mmHg
- BP (Rattus norvegicus [14]): 179 mmHg
- BP (Rattus norvegicus [15]): 162 mmHg
- BP (Rattus norvegicus [16]): 189 mmHg
- BP (Rattus norvegicus [17]): 173 mmHg
- BP (Rattus norvegicus [18]): 143 mmHg
- BP (Rattus norvegicus [19]): 175 mmHg
- BP (Rattus norvegicus [20]): 165 mmHg

SMILES: N=C(N)NCCN1CCCCCCC1 [GUANETHIDINE]
- BP (Rattus norvegicus [21]): 138 mmHg
- BP (Rattus norvegicus [13]): 187 mmHg
- BP (Rattus norvegicus [22]): 186 mmHg
- BP (Rattus norvegicus [14]): 154 mmHg
- BP (Rattus norvegicus [17]): 166 mmHg

SMILES: CC(=O)c1c(-c2ccc(Cl)cc2)c(-c2ccc(Cl)cc2)nn(CCO)c1=O
- BP (Rattus norvegicus [23]): 185 mmHg
- BP (Rattus norvegicus [24]): 193 mmHg
- BP (Rattus norvegicus [6]): 192 mmHg
- BP (Rattus norvegicus [7]): 206 mmHg
- BP (Rattus norvegicus [8]): 200 mmHg
- BP (Rattus norvegicus [9]): 164 mmHg
- BP (Rattus norvegicus [10]): 213 mmHg
- BP (Rattus norvegicus [25]): 173 mmHg
- BP (Rattus norvegicus [26]): 174 mmHg
- BP (Rattus norvegicus [27]): 218 mmHg

SMILES: C[C@](N)(Cc1ccc(O)c(O)c1)C(=O)O [METHYLDOPA]
- BP (Rattus norvegicus [23]): 174 mmHg
- BP (Rattus norvegicus [24]): 166 mmHg
- BP (Rattus norvegicus [25]): 161 mmHg
- BP (Rattus norvegicus [26]): 155 mmHg
- BP (Rattus norvegicus [27]): 178 mmHg

SMILES: CC(=O)OCCn1nc(-c2ccc(Cl)cc2)c(-c2ccc(Cl)cc2)c(C(C)=O)c1=O
- BP (Rattus norvegicus [28]): 183 mmHg
- BP (Rattus norvegicus [29]): 176 mmHg
- BP (Rattus norvegicus [30]): 162 mmHg
- BP (Rattus norvegicus [31]): 181 mmHg
- BP (Rattus norvegicus [32]): 149 mmHg
- BP (Rattus norvegicus [23]): 132 mmHg
- BP (Rattus norvegicus [24]): 143 mmHg
- BP (Rattus norvegicus [6]): 165 mmHg
- BP (Rattus norvegicus [7]): 152 mmHg
- BP (Rattus norvegicus [9]): 140 mmHg
- BP (Rattus norvegicus [10]): 183 mmHg
- BP (Rattus norvegicus [25]): 150 mmHg
- BP (Rattus norvegicus [26]): 122 mmHg
- BP (Rattus norvegicus [27]): 182 mmHg
